Source: ChEMBL document CHEMBL1821616, “New insights into the structural requirements for pro-apoptotic agents based on 2,4-diaminoquinazoline, 2,4-diaminopyrido[2,3-d]pyrimidine and 2,4-diaminopyrimidine derivatives” (Eur J Med Chem, 2011)
Activity calls are given as the source filed them. The calls are words filed in the database; no cut-off is given here.

Tests used:
T-24 [1] = assay: Induction of apoptosis in human T24 cells assessed as DNA fragmentation after 48 hrs by ELISA relative to control; type: functional
Summary of the method: (§1)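 DNA fragmentation was measured with the Cell Death Detection ELISA Plus kit after treatment of cultured tumour cells. The signal is expressed relative to untreated control cultures, which are set to 1.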

HT-29 [2] = assay: Cytotoxicity against human HT-29 cells after 72 hrs by neutral red dye assay; type: functional, cell-based; details: HT-29, 72 h
Summary of the method: (§2)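 Human tumour cells were grown as monolayers with 10% FBS and penicillin/streptomycin at 37 °C in 5% CO2 (HT-29 and T-24 in McCoy's, MDA-MB-231 in Leibovitz). They were exposed to compound in DMSO (≤0.5% v/v final) at screening concentrations of 20 and 100 μM for 72 h and read by neutral red uptake. Survival is relative to cells given DMSO only, in triplicate.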

[3] = Cytotoxicity against human CRL8799 cells assessed as cell survival at 20 to 100 uM after 72 hrs by neutral red dye assay; type: cell-based; details: read-out: Survival
Summary of the method: (§3)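 The non-tumoral lines were grown with 10% FBS plus penicillin/streptomycin, as monolayers at 37 °C in 5% CO2: CRL-8799 in MEG medium and CRL-11233 in BEGM. Compounds in DMSO (≤0.5% v/v final) were applied for 72 h. Survival was read by neutral red uptake against 0.5% DMSO solvent-treated controls, as the mean of triplicates.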

T-24 [4] = assay: Cytotoxicity against human T24 cells assessed as cell survival at 100 uM after 72 hrs by neutral red dye assay; type: functional; details: T-24, 72 h, read-out: Survival
Summary of the method: (§4)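 HT-29 and T-24 cells were grown in McCoy's medium and MDA-MB-231 in Leibovitz, each with 10% FBS plus penicillin/streptomycin, as monolayers at 37 °C in 5% CO2. Compounds in DMSO (≤0.5% v/v final) were applied for 72 h. Survival was read by neutral red uptake against 0.5% DMSO-treated cells, as the mean of triplicates.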

MDA-MB-231 [5] = assay: Cytotoxicity against human MDA-MB-231 cells assessed as cell survival at 100 uM after 72 hrs by neutral red dye assay; type: functional; details: MDA-MB-231, 72 h, read-out: Survival; summary of the method: as §4
T-24 [6] = assay: Cytotoxicity against human T24 cells after 72 hrs by neutral red dye assay; type: functional, cell-based; details: T-24, 72 h; summary of the method: as §2
HT-29 [7] = assay: Cytotoxicity against human HT-29 cells assessed as cell survival at 100 uM after 72 hrs by neutral red dye assay; type: functional; details: HT-29, 72 h, read-out: Survival; summary of the method: as §4
MDA-MB-231 [8] = assay: Cytotoxicity against human MDA-MB-231 cells after 72 hrs by neutral red dye assay; type: functional, cell-based; details: MDA-MB-231, 72 h; summary of the method: as §2
HT-29 [9] = assay: Induction of apoptosis in human HT-29 cells assessed as DNA fragmentation after 48 hrs by ELISA relative to control; type: functional; summary of the method: as §1
MDA-MB-231 [10] = assay: Induction of apoptosis in human MDA-MB-231 cells assessed as DNA fragmentation after 24 hrs by ELISA relative to control; type: functional; summary of the method: as §1
[11] = Cytotoxicity against human CRL11233 cells assessed as cell survival at 20 to 100 uM after 72 hrs by neutral red dye assay; type: cell-based; details: read-out: Survival; summary of the method: as §3

Row | SMILES | Activity (T-24 [1]) | IC50 (HT-29 [2]) [µM] | viability at 72 h, up to 100 µM [3] [%] | viability at 100 µM (T-24 [4]) [%] | viability at 100 µM (MDA-MB-231 [5]) [%] | IC50 (T-24 [6]) [µM] | viability at 100 µM (HT-29 [7]) [%] | IC50 (MDA-MB-231 [8]) [µM] | Activity (HT-29 [9]) | Activity (MDA-MB-231 [10]) | viability at 72 h, up to 100 µM [11] [%] | fold change (FC) (HT-29 [9]) | fold change (FC) (T-24 [1]) | fold change (FC) (MDA-MB-231 [10])
1 | CCCCCCNc1nc(NCCCCCC)c2ccccc2n1 | inactive | 5.81 | 2 | < 45 | < 45 | 23.3 | < 45 | 7.56 | inactive | inactive | 0 | – | – | –
2 | CCCCNc1nc(NCCCC)c2ccccc2n1 | inactive | 6.96 | 4 | < 45 | < 45 | 19.3 | < 45 | 1.09 | – | inactive | 1 | 1.5 | – | –
3 | Brc1ccc(CCNc2nc(NCCc3ccc(Br)cc3)c3cccnc3n2)cc1 | – | 4.1 | 90 | < 45 | < 45 | 11.5 | < 45 | 2.7 | – | inactive | 100 | 7.2 | 1.5 | –
4 | Clc1ccc(CNc2nc(NCc3ccc(Cl)cc3)c3ccccc3n2)cc1 | – | 5.89 | 0 | < 45 | < 45 | 6.41 | < 45 | 4.26 | inactive | inactive | 0 | – | 2 | –
5 | CCCCNc1nc(SCC)nc2ncccc12 | – | 25.3 | – | < 45 | < 45 | 20.9 | < 45 | 9.2 | – | – | – | 1.2 | 1.5 | 2.2
6 | Cc1ccc(CNc2nc(NCc3ccc(C)cc3)c3cccnc3n2)cc1 | – | 7.5 | 95 | < 45 | < 45 | 5 | < 45 | 3.2 | inactive | – | 100 | – | 2.7 | 4
7 | Cc1ccc(CNc2nc(NCc3ccc(C)cc3)c3ccccc3n2)cc1 | – | 4.42 | 13 | < 45 | < 45 | 15.4 | < 45 | 5.47 | – | inactive | 33 | 5.2 | 4.3 | –
8 | Clc1ccc(CNc2nc(NCc3ccc(Cl)cc3)c3cccnc3n2)cc1 | – | 15 | 0 | < 45 | < 45 | 11 | < 45 | 8.3 | inactive | – | 100 | – | 1.9 | 1.3
9 | Cc1ccc(CNc2ccnc(NCc3ccc(C)cc3)n2)cc1 | – | 14.9 | 6 | < 45 | < 45 | 22.2 | < 45 | 19.1 | – | – | 1 | 2 | 4.8 | 1.5
10 | CCCCCCCNc1nc(SC(C)C)nc2ncccc12 | – | 24.4 | – | < 45 | < 45 | 8 | < 45 | 7 | inactive | – | – | – | 1.5 | –
11 | CCCCNc1nc(SC(C)C)nc2ncccc12 | inactive | 32.1 | – | < 45 | < 45 | 12.3 | < 45 | 15.7 | inactive | – | – | – | – | 1.3
12 | Clc1ccc(CNc2ccnc(NCc3ccc(Cl)cc3)n2)cc1 | inactive | 9.8 | 0 | < 45 | < 45 | 8.5 | < 45 | 2 | – | – | – | 2.7 | – | 2.2
13 | CCNc1nc(SCC)nc2ncccc12 | – | 26.2 | – | < 45 | < 45 | 20.1 | < 45 | 18.7 | inactive | – | – | – | 1.3 | 2
14 | CCCCNc1nc(SCCCC)nc2ncccc12 | – | 13.6 | – | < 45 | < 45 | 10.6 | < 45 | 8.4 | inactive | – | – | – | 3.7 | –
15 | CCCCCCNc1nc(NCCCCCC)c2cccnc2n1 | – | 4.23 | – | < 45 | < 45 | 4.6 | < 45 | 2.1 | – | – | – | – | – | –
16 | COc1ccc(CNc2ccnc(NCc3ccc(OC)cc3)n2)cc1 | – | 12.6 | 0 | < 45 | < 45 | 18.7 | < 45 | 1.5 | – | – | – | 1.9 | 1.5 | 2.4
17 | CCCCCCNc1nc(SC(C)C)nc2ncccc12 | – | 20.2 | – | < 45 | < 45 | 15.8 | < 45 | 4.5 | – | – | – | – | 1.6 | 2.9
18 | CCCCCCNc1nc(SCCCCC)nc2ncccc12 | inactive | 18.4 | – | < 45 | < 45 | 18.5 | < 45 | 9 | inactive | – | – | – | – | –
